Data on 34 molecules can be found in ChEMBL document CHEMBL1157552, “Antimalarial and antitubercular nostocarboline and eudistomin derivatives: synthesis, in vitro and in vivo biological evaluation” (Bioorg Med Chem, 2010).

Data set [1] has as its system Corynebacterium glutamicum. The data set is described as follows: Antitubercular activity against Corynebacterium glutamicum ATCC 13032. The class given is functional. The method in brief:
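Grown in 7H9 medium; susceptibility determined by resazurin reduction. MIC99 is the lowest drug concentration preventing growth of 99% of cells.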

The test system of data set [2] is Mycobacterium tuberculosis. The experiment in a line: Antitubercular activity against Mycobacterium tuberculosis H37Rv. The class given is functional.
For data set [3], the system named is Mycolicibacterium smegmatis. The data set is described as follows: Antitubercular activity against Mycobacterium smegmatis mc2 155. The format is functional. As to conditions: str. MC2 155.
Data set [4] deals with Trypanosoma brucei rhodesiense. The experiment in a line: Antiparasitic activity against Trypanosoma brucei rhodesiense STIB 900. The format is functional, organism-based. Put shortly: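 Tested against bloodstream forms of STIB 900.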
For a further data set, the system named is Trypanosoma cruzi. The data set is described as follows: Antiparasitic activity against Trypanosoma cruzi Tulahuen C2C4. The class given is functional, organism-based. Put shortly:
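Tested against Tulahuen C2C4 amastigotes grown in L6 rat skeletal myoblasts.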

The next data set concerns Plasmodium falciparum. The data set is described as follows: Antiparasitic activity against Plasmodium falciparum K1. The class given is functional, organism-based. The method in brief: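 Tested against erythrocytic stages of the K1 strain.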
Another data set has as its system Leishmania donovani. The data set is described as follows: Antiparasitic activity against Leishmania donovani MHOM-ET-67/L82 axenic amastigotes. The format is functional, organism-based.
The test system of the next data set is Plasmodium berghei. The experiment in a line: Antiparasitic activity against Plasmodium berghei infected in mice (Mus musculus) assessed as reduction of parasitaemia at 50 mg/kg, intraperitoneally administered 4, 24, 48, 72 hrs post infection measured 24 hrs of last treatment on day 4 relative to control. The class given is functional. Set-up: scale not given: the % may be the effect or the level left. Particulars: route intraperitoneal. Put shortly:
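Compounds formulated in DMSO/water and given i.p. at 50 mg/kg, 4 doses, to P. berghei-infected mice. Parasitaemia measured by FACS on day 4 post infection, 24 h after the last dose. Activity is the difference in mean % parasitaemia between control (n = 5 mice) and treated groups, as % of control. Mean survival time was also recorded.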

Another data set deals with L6. The data set is described as follows: Cytotoxicity against rat L6 cells. The format is cell-based.
Data set [5] in a line: Selectivity ratio of IC50 for rat L6 cells to IC50 for Plasmodium falciparum K1. Particulars: L6 cells (cytotoxicity) versus Plasmodium falciparum K1, read-out: Ratio IC50. The class given is ADME, cell-based.

Counter-ions that a name gives are not always drawn.

Consider `Clc1ccc2[nH]c3c[n+](CCCCCCCCCC[n+]4ccc5c(c4)[nH]c4ccc(Cl)cc45)ccc3c2c1`, for which the MIC99 is 14 µM in data set [1], 4 µM in data set [2] and > 142 µM in data set [3].
On to `CC[n+]1ccc2c(c1)[nH]c1ccc(Br)cc12.[I-]`, for which the IC50 in data set [4] was 26.4 µM; in the data set with Trypanosoma cruzi, 90.5 µM; in the data set with Plasmodium falciparum, 0.032 µM; with Leishmania donovani, > 223 µM; in the data set with L6, 78.8 µM. The Activity in the data set on Plasmodium berghei worked out at 13.25%. In [5], the selectivity ratio is 2440.
Turning to `Brc1cccc2c1[nH]c1c[n+](Cc3ccccc3)ccc12`, the concentration for half-maximal inhibition (IC50) is 7 µM in [4]; 42.9 µM in the data set on Trypanosoma cruzi; 2.58 µM in the data set with Plasmodium falciparum; 66.5 µM in the data set with Leishmania donovani; 28.7 µM with L6. Besides, the selectivity ratio in [5] was found to be 11.
On to `CC[n+]1ccc2c(c1)[nH]c1ccc(Cl)cc12.[I-]`, for which the IC50 in [4] stood at 36.8 µM; in the data set with Trypanosoma cruzi it was 100 µM; with Plasmodium falciparum, 0.452 µM; in the data set with Leishmania donovani it was 251 µM; with L6 it was 113 µM. For the same molecule, the Activity in the data set with Plasmodium berghei came out at 15.36%. In addition, in [5], the selectivity ratio came out at 250.
As for `Clc1ccc2[nH]c3c[n+](CCCCCCCCCCCC[n+]4ccc5c(c4)[nH]c4ccc(Cl)cc45)ccc3c2c1`, the values for the MIC99 in [1], in data set [2] and in data set [3] were 14 µM, 7 µM and 17 µM, respectively.
Take `Fc1ccc(C[n+]2ccc3c(c2)[nH]c2ccc(Br)cc23)cc1`: the half-inhibitory concentration (IC50) in data set [4] was determined as 4.7 µM; with Trypanosoma cruzi, 13.3 µM; in the data set on Plasmodium falciparum it was 1.76 µM; in the data set with Leishmania donovani, 16.4 µM; in the data set on L6, 22.6 µM. For the same molecule, in data set [5], the selectivity ratio worked out at 13.
Regarding `Brc1cccc2c1[nH]c1c[n+](Cc3ccc4ccccc4c3)ccc12`, the IC50 was 4.4 µM in [4]; 7.9 µM in the data set with Trypanosoma cruzi; 0.502 µM in the data set with Plasmodium falciparum; 46.4 µM with Leishmania donovani; 3.7 µM in the data set with L6. The selectivity ratio in data set [5] is 7.
As for `CC[n+]1ccc2c(c1)[nH]c1c(Br)cccc12`, the half-maximal inhibitory concentration (IC50) in data set [4] is 25 µM; in the data set on Trypanosoma cruzi, 170 µM; in the data set with Plasmodium falciparum, 6.62 µM; in the data set on Leishmania donovani, > 223 µM; in the data set on L6 it was 153 µM. Besides, the selectivity ratio in data set [5] stood at 23.
`O=[N+]([O-])c1ccc(C[n+]2ccc3c(c2)[nH]c2ccc(Br)cc23)cc1`: the IC50 worked out at 10.8 µM in [4]; 14.1 µM with Trypanosoma cruzi; 1.33 µM with Plasmodium falciparum; 38.2 µM with Leishmania donovani; 18.1 µM with L6. The selectivity ratio in data set [5] is 14.
With `Brc1ccc2[nH]c3c[n+](Cc4ccc5ccccc5c4)ccc3c2c1`, the half-maximal inhibitory concentration (IC50) in data set [4] turned out to be 4.1 µM; with Trypanosoma cruzi, 7.5 µM; in the data set on Plasmodium falciparum it was 0.481 µM; with Leishmania donovani it was 17.7 µM; in the data set with L6, 5.1 µM. In data set [5], the selectivity ratio was determined as 11.
Take `O=[N+]([O-])c1ccc(C[n+]2ccc3c(c2)[nH]c2ccc(Cl)cc23)cc1`: the half-inhibitory concentration (IC50) was 21.3 µM in data set [4]; 32.8 µM in the data set with Trypanosoma cruzi; 2.21 µM in the data set with Plasmodium falciparum; 146 µM with Leishmania donovani; 42.2 µM in the data set on L6. Further, the selectivity ratio in [5] was 19.
`C=CC[n+]1ccc2c(c1)[nH]c1c(Br)cccc12`: the IC50 amounted to 26.2 µM in data set [4]; 154 µM with Trypanosoma cruzi; 6.74 µM in the data set with Plasmodium falciparum; 123 µM in the data set on Leishmania donovani; 112 µM in the data set with L6. For the same molecule, in data set [5], the selectivity ratio turned out to be 17.
Consider `O=C1c2ccccc2-[n+]2ccc3c([nH]c4ccccc43)c21` [FASCAPLYSIN CHLORIDE], for which the concentration for half-maximal inhibition (IC50) with Plasmodium falciparum was 0.184 µM. In addition, the selectivity ratio in [5] was 50.
For the molecule `Clc1ccc2[nH]c3c[n+](CCCCCCCC[n+]4ccc5c(c4)[nH]c4ccc(Cl)cc45)ccc3c2c1`, the MIC99 amounted to 7 µM in data set [1], 7 µM in data set [2] and 147 µM in data set [3].
With `CCCC[n+]1ccc2c(c1)[nH]c1ccc(Br)cc12`, the concentration for half-maximal inhibition (IC50) turned out to be 11.7 µM in data set [4]; 35.3 µM with Trypanosoma cruzi; 1.15 µM in the data set on Plasmodium falciparum; 35.1 µM in the data set with Leishmania donovani; 68.7 µM with L6. Moreover, the selectivity ratio in data set [5] was 60.
As to `C[n+]1cc2[nH]c3ccccc3c2c2ccccc21` [ISONEOCRYPTOLEPINE], the selectivity ratio in data set [5] was found to be 18.
For `C[n+]1ccc2c(c1)[nH]c1ccc(Br)cc12.[I-]`, the half-maximal inhibitory concentration (IC50) is 47.2 µM in data set [4]; 132 µM with Trypanosoma cruzi; 0.018 µM in the data set on Plasmodium falciparum; > 230 µM in the data set with Leishmania donovani; 86.1 µM with L6. Besides, the Activity in the data set on Plasmodium berghei was found to be 0%. Further, in [5], the selectivity ratio was determined as 4780.
Regarding `Clc1ccc2[nH]c3c[n+](CCCc4ccccc4)ccc3c2c1`, the IC50 is 6.2 µM in [4]; 20.9 µM in the data set on Trypanosoma cruzi; 1.61 µM in the data set on Plasmodium falciparum; 18.6 µM in the data set with Leishmania donovani; 71.3 µM in the data set with L6. In data set [5], the selectivity ratio is 44.
Consider `Brc1ccc2[nH]c3c[n+](Cc4ccccc4)ccc3c2c1`, for which the IC50 in data set [4] was determined as 5.2 µM; with Trypanosoma cruzi, 16.3 µM; in the data set with Plasmodium falciparum, 2.37 µM; with Leishmania donovani it was 21.2 µM; in the data set with L6, 61.6 µM. For the same molecule, in data set [5], the selectivity ratio was 26.
For the molecule `C=CC[n+]1ccc2c(c1)[nH]c1ccc(Cl)cc12`, the half-maximal inhibitory concentration (IC50) was determined as 33.5 µM in [4]; 57.8 µM in the data set with Trypanosoma cruzi; 0.831 µM with Plasmodium falciparum; 196 µM in the data set on Leishmania donovani; 126 µM with L6. For the same molecule, in data set [5], the selectivity ratio turned out to be 152.
Take `C[n+]1ccc2c(c1)[nH]c1ccccc12` [NORMELINONINE F]: in data set [5], the selectivity ratio is > 853.
Take `Fc1ccc(C[n+]2ccc3c(c2)[nH]c2c(Br)cccc23)cc1`: the IC50 in [4] amounted to 3.8 µM; with Trypanosoma cruzi it was 28.7 µM; in the data set with Plasmodium falciparum, 3.28 µM; with Leishmania donovani, 53.4 µM; with L6 it was 17.5 µM. Moreover, the selectivity ratio in data set [5] turned out to be 5.
Regarding `Clc1ccc2[nH]c3c[n+](C/C=C\C[n+]4ccc5c(c4)[nH]c4ccc(Cl)cc45)ccc3c2c1.[Cl-].[Cl-]`, the MIC99 in data set [1] is 5 µM; in data set [2] it was 9 µM; in data set [3] it was > 188 µM. Moreover, the Activity with Plasmodium berghei stood at 11.53%.
Turning to `C[n+]1c2ccccc2cc2[n-]c3ccccc3c21` [CRYPTOLEPINE HYDROCHLORIDE], in [5], the selectivity ratio was 9.
In the case of `Brc1ccc2[nH]c3c[n+](CCCc4ccccc4)ccc3c2c1`, the IC50 came to 4.5 µM in [4]; 12.6 µM with Trypanosoma cruzi; 0.459 µM with Plasmodium falciparum; 20.4 µM in the data set on Leishmania donovani; 27.5 µM with L6. For the same molecule, in [5], the selectivity ratio came out at 60.
Turning to `COC(=O)CCC[n+]1ccc2c(c1)[nH]c1ccc(Br)cc12`, the IC50 in data set [4] is 111 µM; with Trypanosoma cruzi it was 64.6 µM; with Plasmodium falciparum, 2.33 µM; with Leishmania donovani, > 203 µM; in the data set on L6 it was 162 µM. Further, in data set [5], the selectivity ratio came out at 70.
As for `Clc1ccc2[nH]c3c[n+](Cc4cccc(C[n+]5ccc6c(c5)[nH]c5ccc(Cl)cc56)c4)ccc3c2c1`, the MIC99 is 20 µM in data set [1], 20 µM in data set [2] and 50 µM in data set [3].
As to `COC(=O)CCC[n+]1ccc2c(c1)[nH]c1ccc(Cl)cc12`, the IC50 stood at 106 µM in data set [4]; 115 µM with Trypanosoma cruzi; 3.14 µM in the data set on Plasmodium falciparum; 117 µM in the data set on Leishmania donovani; 207 µM in the data set with L6. Besides, the selectivity ratio in data set [5] came out at 66.
On to `Clc1ccc2[nH]c3c[n+](Cc4ccc(C[n+]5ccc6c(c5)[nH]c5ccc(Cl)cc56)cc4)ccc3c2c1`, for which the MIC99 in [1] is > 17 µM; in [2], > 17 µM; in data set [3] it was > 170 µM.
`Fc1ccc(C[n+]2ccc3c(c2)[nH]c2ccc(Cl)cc23)cc1`: the 50% inhibitory concentration (IC50) was 18.1 µM in [4]; 87.7 µM in the data set on Trypanosoma cruzi; 4.67 µM in the data set with Plasmodium falciparum; 110 µM in the data set on Leishmania donovani; 111 µM with L6. The selectivity ratio in [5] stood at 24.
Take `CCCC[n+]1ccc2c(c1)[nH]c1ccc(Cl)cc12`: the IC50 in data set [4] was 11.6 µM; in the data set with Trypanosoma cruzi it was 104 µM; with Plasmodium falciparum, 1.62 µM; in the data set on Leishmania donovani, 112 µM; in the data set on L6 it was 74 µM. Further, in data set [5], the selectivity ratio was 46.
For `Fc1cccc(C[n+]2ccc3c(c2)[nH]c2ccc(Br)cc23)c1`, the IC50 in data set [4] worked out at 5.6 µM; in the data set on Trypanosoma cruzi, 25.9 µM; with Plasmodium falciparum, 2.15 µM; in the data set with Leishmania donovani, 11 µM; in the data set with L6, 41.5 µM. Also, the selectivity ratio in data set [5] is 19.
For the molecule `C=CC[n+]1ccc2c(c1)[nH]c1ccc(Br)cc12.[Br-]`, the half-inhibitory concentration (IC50) in data set [4] came out at 17.4 µM; with Trypanosoma cruzi, 86.6 µM; with Plasmodium falciparum, 0.492 µM; in the data set on Leishmania donovani, 20.1 µM; in the data set on L6 it was 131 µM. Further, the Activity in the data set with Plasmodium berghei is 3.57%. The selectivity ratio in data set [5] amounted to 266.
For the molecule `Clc1ccc2[nH]c3c[n+](Cc4ccccc4)ccc3c2c1`, the half-maximal inhibitory concentration (IC50) was determined as 6.2 µM in [4]; 24.6 µM with Trypanosoma cruzi; 3 µM in the data set with Plasmodium falciparum; 113 µM in the data set with Leishmania donovani; 27 µM with L6. For the same molecule, the selectivity ratio in data set [5] came out at 9.

One may read the MIC99 as the lowest concentration that inhibits either 99% of growth or 99% of the strains tested, depending on the study. In general, IC50 refers to the point on the concentration scale where inhibition reaches its midpoint.
